Data on three compounds can be found in ChEMBL document CHEMBL1125929, “Octoclothepin enantiomers. A reinvestigation of their biochemical and pharmacological activity in relation to a new receptor-interaction model for dopamine D-2 receptor antagonists” (J Med Chem, 1991).

Format in all cases: functional
What all share (details): sc

The subject of assay [1] is Mus musculus. Description: Dose to antagonise, when given subcutaneously to mice (in vivo) using methyl phenidate antagonism test. The gist of the method:
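Male NMRI mice (18–25 g) got test compound sc 2 h before methyl phenidate (222 μmol/kg sc). Mice were placed in pairs on corrugated cardboard in gnawing cages. Gnawing was judged 1 h later by inspecting the cardboard. Six to nine pairs per dose.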

Assay [2] relates to Rattus norvegicus. Kind of assay: Dose to antagonise, when given subcutaneously to 6-OH-DA-lesioned rats, using SK & F 38393 antagonism test.(in vivo). The gist of the method:
(§1)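 Unilateral 6-OHDA-lesioned rats, tested 2–9 months after lesioning once stable contralateral circling was seen. Agonist was pergolide (0.05 μmol/kg sc) or SK&F 38393 (4.3 μmol/kg sc), given 2 h after the test compound. Inhibition was calculated as percent of each rat's own control circling response. Four to eight rats per dose.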

Assay [3] concerns Rattus norvegicus. Kind of assay: Dose to antagonise, when given subcutaneously to 6-OH-DA-lesioned rats, using pergolide antagonism test.(in vivo). The gist of the method: as §1
Assay [4] has as its system Rattus norvegicus. Description: Dose to antagonise, when given subcutaneously to rats (in vivo) using flexor reflex St 587 antagonism test.
Assay [5] deals with Rattus norvegicus. Description: Dose to antagonise, when given subcutaneously to rats (in vivo) using catalepsy test, maximum effect 1-6h. The gist of the method:
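Male Wistar rats (170–270 g) were scored hourly 1–6 h after dosing on a vertical wire grid. Catalepsy counted as present after at least 15-s immobility. The maximum effect over 1–6 h was taken. Eight to twelve animals per dose.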

Assay [6] concerns Rattus norvegicus. Description: Dose to antagonise, when given subcutaneously to rats (in vivo) using quipazine antagonism test. An outline of the steps: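 Rats got test compound 2 h before quipazine (15 μmol/kg sc). Each rat was observed singly in a perspex box, and head twitches were counted 30–40 min after quipazine. Inhibition was expressed as percent of a parallel control group. Four to eight rats per dose.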

In assay [7] the test system is Rattus norvegicus. Description: Dose to antagonise, when given subcutaneously to rats (in vivo) using inhibition of locomotor motility test. The gist of the method: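 Locomotor activity of male Wistar rats was measured in photocell cages 2 h after test compound or saline. Four to eight animals per dose.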

SMILES strings stand for the structures.

By ED50 is commonly meant the dose at which the effect has come halfway, by size or by number of responders. A lower ED50 goes with greater potency.

On to `CN1CCN([C@H]2Cc3ccccc3Sc3ccc(Cl)cc32)CC1`, for which the 50% effective dose (ED50) in assay [1] was 0.2 µmol/kg; in assay [2], 0.85 µmol/kg; in assay [3], 0.017 µmol/kg; in assay [4] it was 0.26 µmol/kg; in assay [5] it was 0.65 µmol/kg; in assay [6] it was 0.02 µmol/kg. In addition, the 50% effect level in assay [7] (ED50) was put at a dose of 0.12 µmol/kg.

For the compound `CN1CCN([C@@H]2Cc3ccccc3Sc3ccc(Cl)cc32)CC1`, the 50% effective dose (ED50) in assay [1] came out at 3.8 µmol/kg; in assay [2], 1.9 µmol/kg; in assay [3], 0.31 µmol/kg; in assay [4] it was 0.095 µmol/kg; in assay [5], 24 µmol/kg; in assay [6] it was 0.012 µmol/kg. In assay [7], this compound showed a 50% effective dose (ED50) of 0.46 µmol/kg.

For the compound `CN1CCN(C2Cc3ccccc3Sc3ccc(Cl)cc32)CC1` (stereo unspecified) [CLOROTEPINE], the ED50 in assay [1] stood at 0.19 µmol/kg; in assay [2] it was 0.25 µmol/kg; in assay [3], 0.033 µmol/kg; in assay [4], 0.064 µmol/kg; in assay [5], 1.3 µmol/kg; in assay [6], 0.019 µmol/kg. The compound further showed an ED50 in assay [7] of 0.18 µmol/kg.
